Results on 14 compounds are retold here after paper PMC8416640 (Biochemistry and Biophysics Reports, 2021).

The target in experiment [1] is ccT2R201 (Cyprinus carpio, UniProt A0A2Z6FB59). It is filed as cell-based, common carp (Cyprinus carpio). The note with it: for response of ccT2R201 in screening of bitter compounds: single screening concentration per compound, vs control buffer. An outline of the steps: (§1)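 Transient co-transfection of HEK293T cells with a pEAK10 vector carrying the carp receptor (cloned from lip cDNA or head genomic DNA) with an N-terminal sst tag (first 45 residues of rat somatostatin receptor 3), human Gα16gust44 and mt-apoclytin-II. Cells were exposed to each bitter test compound at one fixed screening concentration. Luminescence was read as area under the curve in RLU. More than three independent experiments were run in duplicate or triplicate, with paired t-tests.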

Experiment [2] has as its target ccT2R200-1 (Cyprinus carpio, UniProt A0A2Z6FB23). It is filed as cell-based, common carp (Cyprinus carpio). Particulars: for response of ccT2R200-1 in screening of bitter compounds: single screening concentration per compound, vs control buffer.
The test system of experiment [3] is ccT2R203-1. Type of experiment: cell-based, common carp (Cyprinus carpio). Particulars: for response of ccT2R203-1 in screening of bitter compounds: single screening concentration per compound, vs control buffer.
The target in experiment [4] is ccT2R200-2 (Cyprinus carpio, UniProt A0A2Z6FB19). It is filed as cell-based, common carp (Cyprinus carpio). Particulars: for response of ccT2R200-2 in screening of bitter compounds: single screening concentration per compound, vs control buffer.
Experiment [5] concerns ccT2R202-2. Type of experiment: cell-based, common carp (Cyprinus carpio). The note with it: single screening concentration per compound, vs control buffer. Summed up:
as §1

The subject of experiment [6] is drT2R3a. The note with it: approximate, one range for four receptors; cited from earlier work.
Experiment [7] concerns drT2R1. Particulars: drT2R1, approximate, one range for four receptors; cited from earlier work.
For experiment [8], the system named is mfT2R1. The note with it: mfT2R1, approximate, one range for four receptors; cited from earlier work.
Experiment [9] deals with lcT2R01. The note with it: lcT2R01, approximate, one range for four receptors; cited from earlier work.
Experiment [10] relates to ccT2R202-1. Type of experiment: cell-based, common carp (Cyprinus carpio). Particulars: single screening concentration per compound, vs control buffer. An outline of the steps: as §1
For experiment [11], the system named is drT2R4. Particulars: zebrafish receptor; cited from earlier work.

Sequence of ccT2R200-2 (A0A2Z6FB19 1-321): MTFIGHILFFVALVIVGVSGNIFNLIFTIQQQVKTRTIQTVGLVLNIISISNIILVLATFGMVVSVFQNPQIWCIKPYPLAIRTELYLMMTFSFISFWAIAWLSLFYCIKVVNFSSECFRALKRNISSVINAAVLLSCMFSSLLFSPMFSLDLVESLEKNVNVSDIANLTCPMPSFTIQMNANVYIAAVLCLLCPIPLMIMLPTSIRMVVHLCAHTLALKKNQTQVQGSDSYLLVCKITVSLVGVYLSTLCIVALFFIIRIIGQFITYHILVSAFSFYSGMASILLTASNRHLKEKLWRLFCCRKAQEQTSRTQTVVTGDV
Sequence of ccT2R200-1 (A0A2Z6FB23 1-321): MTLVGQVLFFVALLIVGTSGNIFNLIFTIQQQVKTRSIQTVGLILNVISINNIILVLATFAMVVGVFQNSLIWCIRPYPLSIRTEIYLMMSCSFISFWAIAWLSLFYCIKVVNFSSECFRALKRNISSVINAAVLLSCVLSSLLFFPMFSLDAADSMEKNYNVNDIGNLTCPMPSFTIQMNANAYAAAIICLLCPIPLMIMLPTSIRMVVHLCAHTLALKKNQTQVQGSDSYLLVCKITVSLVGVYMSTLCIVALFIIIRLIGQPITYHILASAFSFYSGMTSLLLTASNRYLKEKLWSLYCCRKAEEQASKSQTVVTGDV
Sequence of ccT2R201 (A0A2Z6FB59 1-327): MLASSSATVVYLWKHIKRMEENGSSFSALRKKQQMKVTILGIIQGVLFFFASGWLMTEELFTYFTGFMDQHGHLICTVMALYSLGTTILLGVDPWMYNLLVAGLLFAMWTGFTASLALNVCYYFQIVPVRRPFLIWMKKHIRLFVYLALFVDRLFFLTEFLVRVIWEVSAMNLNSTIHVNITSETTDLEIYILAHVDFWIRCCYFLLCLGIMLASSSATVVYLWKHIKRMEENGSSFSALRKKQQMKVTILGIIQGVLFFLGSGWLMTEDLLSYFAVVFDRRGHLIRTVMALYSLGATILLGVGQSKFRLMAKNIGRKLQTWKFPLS

Turning to `OCc1ccccc1O[C@@H]1O[C@H](CO)[C@@H](O)[C@H](O)[C@H]1O` [D-(−)-salicin], in experiment [1], the “response of ccT2R201 in screening of bitter compounds” value (“response of ccT2R201” below) is reported as “weakly responded”.
Still for that read-out and setting: next, `COc1cc2c(c(OC)c1OC)-c1ccc(OC)c(=O)cc1[C@@H](NC(C)=O)CC2` [colchicine]: “weakly responded”; `O=C(N[C@H](CO)[C@H](O)c1ccc([N+](=O)[O-])cc1)C(Cl)Cl` [chloramphenicol]: “weakly responded”.
`O=C(O)c1cc(=O)c2c(OCC(O)COc3cccc4oc(C(=O)O)cc(=O)c34)cccc2o1` [cromolyne]: the “response of ccT2R200-1 in screening of bitter compounds” value in [2] is reported as “weakly responded”.
On to `CN(C)C=S` [dimethyl-thioformamide], for which the “response of ccT2R200-1 in screening of bitter compounds” value in experiment [2] was “weakly responded”. For the same compound, the “response of ccT2R203-1 in screening of bitter compounds” value in experiment [3] is “weakly responded”.
Take `CNC(N)=S` [methylthiourea]: the “response of ccT2R203-1 in screening of bitter compounds” value in experiment [3] was “weakly responded”.
Consider amarogentin, for which the “response of ccT2R200-1 in screening of bitter compounds” value in [2] is “strongly activated”. For the same compound, the “response of ccT2R201” value in [1] is given as “strongly activated”.
On to `C=C1CC[C@@H]2[C@](C)(CO)[C@H](O)CC[C@@]2(C)[C@@H]1C/C=C1/C(=O)OC[C@H]1O` [andrographolide], for which, in experiment [2], the EC50 was determined as 182 ± 7 µM and the “response of ccT2R200-1 in screening of bitter compounds” value is listed as “strongly activated”. In experiment [4], the EC50 was 335 ± 38 µM and the “response of ccT2R200-2 in screening of bitter compounds” value was “strongly activated”. In addition, the “response of ccT2R202-2 in screening of bitter compounds” value in experiment [5] is recorded as “weakly activated”. Besides, the “response of ccT2R203-1 in screening of bitter compounds” value in experiment [3] is “weakly responded”.
As to `CC[N+](CC)(CC(=O)Nc1c(C)cccc1C)Cc1ccccc1` [denatonium benzoate], the EC50 in experiment [1] is 44 ± 5 µM; in experiment [6] it was 300 to 3000 µM; in [7] it was 300 to 3000 µM; in experiment [8] it was 300 to 3000 µM; in [9], 300 to 3000 µM. Also, in experiment [1], the “response of ccT2R201” value is “weakly responded”.
Regarding `O=C1C[C@@H]2OCC=C3CN4CC[C@]56c7ccccc7N1[C@H]5[C@H]2[C@H]3C[C@H]46` [strychinine], the “response of ccT2R200-1 in screening of bitter compounds” value in experiment [2] is listed as “weakly responded”. Besides, in experiment [10], the “response of ccT2R202-1 in screening of bitter compounds” value is given as “weakly activated”.
With `C=C(C)[C@@H]1[C@H]2OC(=O)[C@@H]1[C@]1(O)C[C@H]3O[C@]34C(=O)O[C@H]2[C@]14C` [picrotoxinin], the EC50 in [2] came to 510 ± 26 µM; in experiment [3] (ccT2R203-1, dose-response with seven concentrations, HEK293T, luminescence AUC) it was 425 ± 99 µM. In addition, the “response of ccT2R200-1 in screening of bitter compounds” value in experiment [2] is “strongly activated”. Further, in [4], the “response of ccT2R200-2 in screening of bitter compounds” value is “strongly activated”. In addition, in experiment [3], the “response of ccT2R203-1 in screening of bitter compounds” value was “strongly activated”. Also, in experiment [11], the “response of drT2R4” value is recorded as “does not respond”.
Consider `CC(C)[C@]12CC(=O)[C@H](C)[C@H]1C2` [α-thujon], for which the “response of ccT2R200-1 in screening of bitter compounds” value in [2] is recorded as “weakly responded”.
`CC1=C[C@H]2[C@H]3[C@H](C(C)=C4[C@H]5OC(=O)[C@@H](C)[C@@H]5CC[C@](C)(O)[C@@H]43)[C@@]13[C@@H]2[C@@](C)(O)CC[C@H]1[C@H](C)C(=O)O[C@@H]13` [absinthin]: the “response of ccT2R200-1 in screening of bitter compounds” value in [2] is on record as “weakly responded”. Further, in [4], the “response of ccT2R200-2 in screening of bitter compounds” value is listed as “weakly responded”. Further, the “response of ccT2R203-1 in screening of bitter compounds” value in experiment [3] is listed as “weakly responded”.
Take `CCCc1cc(=O)[nH]c(=S)[nH]1` [PROP]: the “response of ccT2R200-1 in screening of bitter compounds” value in experiment [2] is listed as “weakly responded”. Moreover, the “response of ccT2R200-2 in screening of bitter compounds” value in experiment [4] is “strongly activated”. In experiment [1], the “response of ccT2R201” value is on record as “strongly activated”. For the same compound, in experiment [3], the “response of ccT2R203-1 in screening of bitter compounds” value is given as “strongly activated”.
